According to ChEMBL document CHEMBL3272355, “Structure--activity relationships in cephalosporins prepared from penicillins. 1. 7beta-Acylamino derivatives of 3-benzyl- and 3-(3-pyridylmethyl)ceph-3-em-4-carboxylic acids” (1977):
In brackets after ≈: the same amount, converted by molar mass.

Experiments:
Salmonella typhi = experiment: Antibacterial activity against Salmonella typhi assessed as growth inhibition after 18 hrs by serial dilution method; assay type: functional, Salmonella enterica subsp. enterica serovar Typhi; conditions: Salmonella enterica
Shigella sonnei = experiment: Antibacterial activity against Shigella sonnei assessed as growth inhibition after 18 hrs by serial dilution method; assay type: functional
Outline: (§1)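 Agar dilution MIC: serial dilutions in nutrient agar, each spot-inoculated with 0.001 mL of undiluted overnight broth culture. MIC read after 18 h incubation at 37 °C.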

Staphylococcus aureus [1] = experiment: Antibacterial activity against Staphylococcus aureus Oxford assessed as growth inhibition after 18 hrs by serial dilution method; assay type: functional; outline: as §1
Klebsiella aerogenes = experiment: Antibacterial activity against Klebsiella aerogenes assessed as growth inhibition after 18 hrs by serial dilution method; assay type: functional; outline: as §1
Proteus mirabilis = experiment: Antibacterial activity against Proteus mirabilis assessed as growth inhibition after 18 hrs by serial dilution method; assay type: functional; outline: as §1
Escherichia coli = experiment: Antibacterial activity against Escherichia coli assessed as growth inhibition after 18 hrs by serial dilution method; assay type: functional; outline: as §1
Staphylococcus aureus [2] = experiment: Antibacterial activity against beta-lactamase producing benzylpenicillin-resistant Staphylococcus aureus Russell assessed as growth inhibition after 18 hrs by serial dilution method; assay type: functional

| SMILES | MIC (Salmonella typhi) [µg/mL] | MIC (Shigella sonnei) [µg/mL] | MIC (Staphylococcus aureus [1]) [µg/mL] | MIC (Klebsiella aerogenes) [µg/mL] | MIC (Proteus mirabilis) [µg/mL] | MIC (Escherichia coli) [µg/mL] | MIC (Staphylococcus aureus [2]) [µg/mL] |
| --- | --- | --- | --- | --- | --- | --- | --- |
| N[C@@H](C(=O)N[C@@H]1C(=O)N2C(C(=O)O)=C(Cc3ccccc3)CS[C@H]12)c1ccccc1 | 25 (≈ 59 µM) | 25 (≈ 59 µM) | 0.1 (≈ 0.236 µM) | 25 (≈ 59 µM) | 50 (≈ 118 µM) | 25 (≈ 59 µM) | 2.5 (≈ 5.9 µM) |
| N[C@@H](C(=O)N[C@@H]1C(=O)N2C(C(=O)O)=C(Cc3cccnc3)CS[C@H]12)c1ccccc1 | 1.25 (≈ 2.94 µM) | 2.5 (≈ 5.89 µM) | 0.25 (≈ 0.589 µM) | 2.5 (≈ 5.89 µM) | 5 (≈ 11.8 µM) | 2.5 (≈ 5.89 µM) | 2.5 (≈ 5.89 µM) |
| O=C(Cc1cccs1)N[C@@H]1C(=O)N2C(C(=O)O)=C(Cc3ccccc3)CS[C@H]12 | 200 (≈ 482 µM) | 200 (≈ 482 µM) | 0.05 (≈ 0.121 µM) | > 200 | > 200 | 200 (≈ 482 µM) | 10 (≈ 24.1 µM) |
| CC(=O)N[C@@H]1C(=O)N2C(C(=O)O)=C(Cc3ccccc3)CS[C@H]12 | 500 (≈ 1500 µM) | > 500 | 0.5 (≈ 1.5 µM) | > 500 | > 500 | > 500 | 2.5 (≈ 7.52 µM) |
| O=C(O)C1=C(Cc2ccccc2)CS[C@@H]2[C@H](NC(=O)C(F)(F)F)C(=O)N12 | > 500 | > 500 | 2.5 (≈ 6.47 µM) | > 500 | 500 (≈ 1290 µM) | > 500 | 12.5 (≈ 32.4 µM) |
| N#CCC(=O)N[C@@H]1C(=O)N2C(C(=O)O)=C(Cc3ccccc3)CS[C@H]12 | 250 (≈ 700 µM) | 500 (≈ 1400 µM) | 0.12 (≈ 0.336 µM) | > 500 | > 500 | 500 (≈ 1400 µM) | 0.5 (≈ 1.4 µM) |
| O=C(COc1ccccc1)N[C@@H]1C(=O)N2C(C(=O)O)=C(Cc3ccccc3)CS[C@H]12 | > 500 | > 500 | 0.02 (≈ 0.0471 µM) | > 500 | 500 (≈ 1180 µM) | > 500 | 0.12 (≈ 0.283 µM) |
| CCSCC(=O)N[C@@H]1C(=O)N2C(C(=O)O)=C(Cc3ccccc3)CS[C@H]12 | 125 (≈ 318 µM) | > 125 | 0.12 (≈ 0.306 µM) | > 125 | > 125 | > 125 | 1.25 (≈ 3.18 µM) |
| O=C(O)CSCC(=O)N[C@@H]1C(=O)N2C(C(=O)O)=C(Cc3ccccc3)CS[C@H]12 | 250 (≈ 592 µM) | 250 (≈ 592 µM) | 5 (≈ 11.8 µM) | > 500 | 125 (≈ 296 µM) | > 500 | 25 (≈ 59.2 µM) |
| O=C(O)C1=C(Cc2ccccc2)CS[C@@H]2[C@H](NC(=O)[C@H](O)c3ccccc3)C(=O)N12 | 50 (≈ 118 µM) | 50 (≈ 118 µM) | 0.12 (≈ 0.283 µM) | 50 (≈ 118 µM) | > 500 | 125 (≈ 294 µM) | 12.5 (≈ 29.4 µM) |
| O=C(O)C1=C(Cc2ccccc2)CS[C@@H]2[C@H](NC(=O)C(C(=O)Oc3ccccc3)c3ccccc3)C(=O)N12 (some centres undefined) | > 100 | > 100 | 2.5 (≈ 4.73 µM) | > 100 | 50 (≈ 94.6 µM) | > 100 | 25 (≈ 47.3 µM) |
| O=C(Cc1ccncc1)N[C@@H]1C(=O)N2C(C(=O)O)=C(Cc3ccccc3)CS[C@H]12 | 50 (≈ 122 µM) | 50 (≈ 122 µM) | 0.05 (≈ 0.122 µM) | 100 (≈ 244 µM) | 100 (≈ 244 µM) | 50 (≈ 122 µM) | 5 (≈ 12.2 µM) |
| O=C(CSc1ccncc1)N[C@@H]1C(=O)N2C(C(=O)O)=C(Cc3ccccc3)CS[C@H]12 | 250 (≈ 566 µM) | 250 (≈ 566 µM) | 0.05 (≈ 0.113 µM) | > 500 | 250 (≈ 566 µM) | 250 (≈ 566 µM) | 2.5 (≈ 5.66 µM) |
| O=C(Cn1ncnn1)N[C@@H]1C(=O)N2C(C(=O)O)=C(Cc3ccccc3)CS[C@H]12 | > 500 | 125 (≈ 312 µM) | 0.12 (≈ 0.3 µM) | 500 (≈ 1250 µM) | 125 (≈ 312 µM) | > 500 | 1.25 (≈ 3.12 µM) |
| C[C@@H](N)C(=O)N[C@@H]1C(=O)N2C(C(=O)O)=C(Cc3ccccc3)CS[C@H]12 | > 100 | > 100 | 5 (≈ 13.8 µM) | > 100 | > 100 | > 100 | 10 (≈ 27.7 µM) |
| N[C@@H](C(=O)N[C@@H]1C(=O)N2C(C(=O)O)=C(Cc3ccccc3)CS[C@H]12)C1CC1 | > 250 | > 250 | 5 (≈ 12.9 µM) | > 250 | > 250 | > 250 | 12.5 (≈ 32.3 µM) |
| N[C@@H](C(=O)N[C@@H]1C(=O)N2C(C(=O)O)=C(Cc3ccccc3)CS[C@H]12)c1ccc(O)cc1 | 5 (≈ 11.4 µM) | 12.5 (≈ 28.4 µM) | 0.12 (≈ 0.273 µM) | 5 (≈ 11.4 µM) | 25 (≈ 56.9 µM) | 12.5 (≈ 28.4 µM) | 1.25 (≈ 2.84 µM) |
| O=C(COc1ccccc1)N[C@@H]1C(=O)N2C(C(=O)O)=C(Cc3cccnc3)CS[C@H]12 | 500 (≈ 1180 µM) | 500 (≈ 1180 µM) | 0.02 (≈ 0.047 µM) | 500 (≈ 1180 µM) | 125 (≈ 294 µM) | 500 (≈ 1180 µM) | 0.12 (≈ 0.282 µM) |
| CCSCC(=O)N[C@@H]1C(=O)N2C(C(=O)O)=C(Cc3cccnc3)CS[C@H]12 | 50 (≈ 127 µM) | 50 (≈ 127 µM) | 0.05 (≈ 0.127 µM) | 50 (≈ 127 µM) | 25 (≈ 63.5 µM) | 50 (≈ 127 µM) | 1.25 (≈ 3.18 µM) |
| O=C(O)C1=C(Cc2cccnc2)CS[C@@H]2[C@H](NC(=O)[C@H](O)c3ccccc3)C(=O)N12 | 2.5 (≈ 5.88 µM) | 2.5 (≈ 5.88 µM) | 0.25 (≈ 0.588 µM) | 2.5 (≈ 5.88 µM) | 5 (≈ 11.8 µM) | 2.5 (≈ 5.88 µM) | 12.5 (≈ 29.4 µM) |
| O=C(Cc1ccncc1)N[C@@H]1C(=O)N2C(C(=O)O)=C(Cc3cccnc3)CS[C@H]12 | 10 (≈ 24.4 µM) | 25 (≈ 60.9 µM) | 0.12 (≈ 0.292 µM) | 10 (≈ 24.4 µM) | 10 (≈ 24.4 µM) | 25 (≈ 60.9 µM) | 25 (≈ 60.9 µM) |
| O=C(CSc1ccncc1)N[C@@H]1C(=O)N2C(C(=O)O)=C(Cc3cccnc3)CS[C@H]12 | 10 (≈ 22.6 µM) | 25 (≈ 56.5 µM) | < 0.02 | 5 (≈ 11.3 µM) | 100 (≈ 226 µM) | 25 (≈ 56.5 µM) | 1 (≈ 2.26 µM) |
| O=C(O)C1=C(Cc2cccnc2)CS[C@@H]2[C@H](NC(=O)C(C(=O)Oc3ccccc3)c3cccs3)C(=O)N12 (some centres undefined) | 50 (≈ 93.4 µM) | 12.5 (≈ 23.3 µM) | 12.5 (≈ 23.3 µM) | 12.5 (≈ 23.3 µM) | 12.5 (≈ 23.3 µM) | 12.5 (≈ 23.3 µM) |  |
| N[C@@H](C(=O)N[C@@H]1C(=O)N2C(C(=O)O)=C(Cc3cccnc3)CS[C@H]12)C1CC1 | 250 (≈ 644 µM) | 250 (≈ 644 µM) | 5 (≈ 12.9 µM) | 250 (≈ 644 µM) | 500 (≈ 1290 µM) | 500 (≈ 1290 µM) | 12.5 (≈ 32.2 µM) |
| NC(C(=O)N[C@@H]1C(=O)N2C(C(=O)O)=C(Cc3cccnc3)CS[C@H]12)c1cccs1 (some centres undefined) | 2.5 (≈ 5.81 µM) | 5 (≈ 11.6 µM) | 0.5 (≈ 1.16 µM) | 5 (≈ 11.6 µM) | 12.5 (≈ 29 µM) | 12.5 (≈ 29 µM) | 5 (≈ 11.6 µM) |
| O=C(Cc1cccs1)N[C@@H]1C(=O)N2C(C(=O)O)=C(Cc3cccnc3)CS[C@H]12 | 5 (≈ 12 µM) | 25 (≈ 60.2 µM) | 0.05 (≈ 0.12 µM) | 25 (≈ 60.2 µM) | 25 (≈ 60.2 µM) | 25 (≈ 60.2 µM) | 10 (≈ 24.1 µM) |
| NC(CC(=O)N[C@@H]1C(=O)N2C(C(=O)O)=C(Cc3cccnc3)CS[C@H]12)C1CC=CCC1 (mixture of isomers) | 125 | 125 | 0.5 | 125 | 250 | 125 | 1.25 |
| CC1=C(C(=O)O)N2C(=O)[C@@H](NC(=O)[C@H](N)c3ccccc3)[C@H]2SC1 [CEPHALEXIN ANHYDROUS] | 5 (≈ 14.4 µM) | 5 (≈ 14.4 µM) | 1.25 (≈ 3.6 µM) | 5 (≈ 14.4 µM) | 12.5 (≈ 36 µM) | 12.5 (≈ 36 µM) | 5 (≈ 14.4 µM) |
| O=C(Cc1cccs1)N[C@@H]1C(=O)N2C(C(=O)[O-])=C(C[n+]3ccccc3)CS[C@H]12 [CEPHALORIDINE] | 1.25 (≈ 3.01 µM) | 1.25 (≈ 3.01 µM) | 0.02 (≈ 0.0481 µM) | 2.5 (≈ 6.02 µM) | 5 (≈ 12 µM) | 5 (≈ 12 µM) | 1.25 (≈ 3.01 µM) |
| CC(=O)OCC1=C(C(=O)O)N2C(=O)[C@@H](NC(=O)Cc3cccs3)[C@H]2SC1 [CEPHALOTHIN] | 12.5 (≈ 31.5 µM) | 5 (≈ 12.6 µM) | 0.12 (≈ 0.303 µM) | 5 (≈ 12.6 µM) | 5 (≈ 12.6 µM) | 5 (≈ 12.6 µM) | 0.5 (≈ 1.26 µM) |
